High-throughput results: PubChem, The Scripps Research Institute Molecular Screening Center
In the library only some 3.2% were active in any assay of this set; here they are far more common.
OX1R antag-1: human HCRTR1 antagonism; O43613; CHO/OX1R cells, Fluo-8 calcium fluorescence, orexin A; inhibition, % at 5 µM; 330,000 tested, 0.43% active;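 active = inhibition above its plate's threshold, mean inhibition of all tested compounds on the plate plus 3 SD, cut at about 37% in these data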
TRPML3 ag: activates the human TRPML3 channel; AID 1448; HEK293 TRPML3-YFP, Fluo-8 calcium fluorescence; 100% = the carbachol control signal; activation, % at 3 µM; 220,000 tested, 0.29% active; Q8TDD5;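 active = activation above its plate's cutoff, the mean activation of the plate's test wells plus 3 SD, cut at about 12% in these data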
Target sequence (Q8TDD5 whole entry, looked up): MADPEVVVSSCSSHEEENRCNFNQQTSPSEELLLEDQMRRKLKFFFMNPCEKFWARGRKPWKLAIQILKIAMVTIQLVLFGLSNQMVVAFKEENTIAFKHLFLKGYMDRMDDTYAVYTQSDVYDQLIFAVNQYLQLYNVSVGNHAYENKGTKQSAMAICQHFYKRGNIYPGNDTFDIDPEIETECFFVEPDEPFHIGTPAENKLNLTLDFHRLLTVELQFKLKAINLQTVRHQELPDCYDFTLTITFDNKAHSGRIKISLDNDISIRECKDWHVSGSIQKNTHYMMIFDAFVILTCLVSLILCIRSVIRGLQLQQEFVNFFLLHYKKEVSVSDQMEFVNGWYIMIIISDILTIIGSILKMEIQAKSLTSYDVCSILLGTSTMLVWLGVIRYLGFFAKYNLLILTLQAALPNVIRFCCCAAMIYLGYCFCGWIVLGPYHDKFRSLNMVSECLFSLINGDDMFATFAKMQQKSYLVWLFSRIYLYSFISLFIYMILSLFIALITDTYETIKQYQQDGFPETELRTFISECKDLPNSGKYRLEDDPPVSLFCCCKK
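Test system: HEK293 cells stably carrying human TRPML3-YFP; Doses: single dose, 3 µM final nominal compound, 0.3% DMSO final; Schedule: dye loading 1 h 37 °C then 30 min ambient, 125 s read; Technique: Fluo-8 calcium fluorescence; Benchmarks: high control carbachol 87 µM, low control DMSO.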
GPR7 antag: antagonists of human GPR7 (neuropeptides B/W receptor 1); P48145; GPR7-expressing cells, fluorescence antagonist assay; inhibition, % at 4.4 µM; 290,000 tested, 1.1% active; in the data active = inhibition above about 16%, passing the limit was not always enough;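 also: cells stimulated with the agonist NPW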
zfTRPN1 agonist: activates the zebrafish TRPN1 channel. HEK293 zebrafish TRPN1-YFP, Fluo-8 calcium fluorescence; 100% = response to 87 µM carbachol. 220,000 tested, 0.18% active. activation, % at 3 µM. AID 1424;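 active = activation above its plate's cutoff, the mean activation of test wells on that plate plus 3 SD, cut at about 19% in these data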
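Material – zebrafish TRPN1-YFP in HEK293 cells · Doses – 3 µM single point · Schedule – dye 1 h 37 °C plus 30 min RT · Signal – Fluo-8 calcium fluorescence, excitation 470-495 nm, emission 515-575 nm · Read-out – % activation versus carbachol response · Control set – carbachol high, DMSO low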
OX1R antag-2: antagonists of human orexin 1 receptor (OX1R). AID 485270. inhibition, % at 6.6 µM. O43613. 330,000 tested, 1.8% active. OX1R-expressing cells, FRET antagonist read-out; in the data active = inhibition mostly above about 38%, no sharp cut-off; inactive = mostly below about 40%
CHO parental Ca: signal in parental CHO cells, OX1R antagonist counter-screen. inhibition, % at 5.6 µM. AID 463079. parental CHO-K1, ATP-induced calcium, Fluo-8 fluorescence. 330,000 tested, 0.63% active;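 active = inhibition above that plate's mean sample inhibition plus 3 SD, cut at about 26% in these data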
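Assay system – parental CHO cells · Reagent – ATP stimulus · Detection – intracellular calcium via Fluo-8 no-wash fluorescent dye · Evaluation – percent inhibition of ATP-evoked calcium rise, normalized to controls · Controls – ATP wells versus no-ATP DMSO wells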
GPR7 antag cf: confirmation of human GPR7 antagonists; inhibition, % at 4.4 µM; GPR7-expressing cells, calcium fluorescence antagonist mode; shares compounds with GPR7 antag; 2,400 tested, 52% active; in the data active = inhibition above about 24%;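 also: stimulated with the GPR7 agonist NPW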
MCHR1 antag: antagonizes human MCHR1, a GPR7 antagonist counter-screen | shares compounds with GPR7 antag | MCHR1-expressing cells, fluorescence antagonist assay | inhibition, % at 4.4 µM | 2,400 tested, 62% active; in the data active = inhibition above about 22%
Hits are given with their value; - = inactive; . = not tested or not shown.

SMILES	OX1R antag-1	TRPML3 ag	GPR7 antag	zfTRPN1 agonist	OX1R antag-2	CHO parental Ca	GPR7 antag cf	MCHR1 antag
Cc1nc(NC(=O)COC(=O)C2CC3CCCC(C2)C3=O)c(Cl)cc1Cl (stereo unspecified)	-	.	.	.	-	-	.	.
CCOC(=O)C1CCN(C(=O)COc2ccc(Br)cc2C)CC1	-	-	-	-	-	-	.	.
COc1ccc(-n2c(=O)[nH]c3cc(C(=O)NCCc4ccc(Cl)cc4)ccc3c2=O)cc1OC	-	-	35.5	-	-	-	36.2	59.8
O=C(C1CCC1)N1CCN(Cc2ccccc2)CC1	-	-	-	-	-	-	.	.
CN(C)CCCN(C(=O)C1=COCCO1)c1nc2ccc(Br)cc2s1	-	.	36	.	-	-	55	64
C=CCNC(=O)CN1CCN(C(c2ccccc2)c2ccccc2)CC1	-	.	-	.	-	-	.	.
Cc1cccc(N/C(N)=N/c2nc(C)cc(=O)[nH]2)c1	-	-	-	-	-	-	.	.
O=Cc1ccccc1OCCOc1ccccc1C=O	-	-	23.9	-	-	-	-	24.8
COc1ccc(CNCCC(c2ccc(F)cc2)c2ccc(OC(C)C)cc2)cc1OC (stereo unspecified)	-	-	31.7	-	-	-	42.9	77.2
O=C(OCc1nnc(-c2ccc(Cl)cc2)o1)c1ccncc1	-	-	-	-	-	-	.	.
Cc1cccc(N(CC(=O)Nc2ccccc2F)S(C)(=O)=O)c1	-	-	27	-	-	-	-	-
O=C(CSc1ccc2c(c1)OCCO2)NCC1CCCO1 (stereo unspecified)	-	-	27	-	-	-	-	-
O=C(NC1CCCCC1)c1ccc(S(=O)(=O)NCc2ccco2)cc1	-	-	34	-	-	-	-	25
CCCN(C(=O)CSc1ccccc1C(=O)O)C1CCS(=O)(=O)C1 (stereo unspecified)	-	.	.	.	-	-	.	.
CNC(=S)N1N=C(c2ccc(OC)cc2)CC1c1ccc(N(C)C)cc1 (stereo unspecified)	-	-	22	-	-	-	-	33
Cc1cccc(C)c1OCC(=O)Nc1ccc2c(c1)C(=O)NC2=O	-	.	32.5	.	-	-	27.2	28.8
Cc1ccc(Cn2c(=N)n(CC(O)COc3ccccc3)c3ccccc32)cc1 (stereo unspecified)	52.0	-	29.1	-	-	41.2	43.1	70.6
COc1ccc(S(=O)(=O)N2CCCCCC2)cc1C(=O)N(C)CC(=O)Nc1ccccc1C(F)(F)F	-	.	.	.	-	-	.	.
Cc1ccc(/C(N)=N/OC(=O)c2cccc(Cn3cc(C(F)(F)F)ccc3=O)c2)cc1	-	-	21	-	-	-	-	23
COc1ccc(-n2c(-c3ccc(Br)cc3)c[n+]3c2CCc2ccccc2-3)cc1	-	-	-	-	-	-	.	.
COc1ccc(/C=N/NC(=O)Cn2nnc3ccccc32)cc1OC	-	-	-	-	-	-	.	.
O=C(c1ccc(COc2ccccc2Br)cc1)N1CCCCC1	-	-	25	-	-	-	36	44
O=C(OCc1cccc([N+](=O)[O-])c1)c1cc(=O)[nH]c2ccccc12	-	-	-	-	-	-	.	.
O=C(c1ccco1)N1CCN(S(=O)(=O)c2ccc(S(=O)(=O)NC3CCCCC3)cc2)CC1	-	-	.	-	-	-	.	-
CN(Cc1ccccc1)C1=CC(=[N+]2CCCC2)CC(C)(C)C1	-	-	28.7	-	-	-	48.9	38.0
SMILES	OX1R antag-1	TRPML3 ag	GPR7 antag	zfTRPN1 agonist	OX1R antag-2	CHO parental Ca	GPR7 antag cf	MCHR1 antag
COC(=O)c1ccc(COc2cccc3c2CCN(Cc2cccc(C)c2)C3=O)o1	-	-	22	-	-	-	43	70
CCN(Cc1ccccc1)C(=O)COC(=O)c1cnc(C)cn1	-	-	-	-	-	-	.	.
O=C(NC1CCCC1)C(c1ccccc1)N(Cc1cccnc1)C(=O)Cc1cccs1 (stereo unspecified)	-	-	-	-	-	-	.	.
COc1ccc(S(=O)(=O)N2CCOC2CNC(=O)C(=O)NCCc2ccccc2)cc1 (stereo unspecified)	-	.	-	.	-	-	.	.
O=C(O)CSc1nc2ccccc2[nH]1	-	-	26.6	-	-	-	-	-
COc1ccc(Cl)cc1NC(=O)CN1C(=O)NC2(CCCC2)C1=O	-	.	-	.	-	-	.	.
Cc1ccc(C)c(OC(=O)CN2C(=O)c3ccccc3C2=O)c1	-	.	-	.	-	-	.	.
CN(Cc1ccccc1)C(=O)c1ccccc1-c1ccccc1	-	-	69	-	-	-	-	-
COc1ccccc1-n1c(SCC(=O)NC2CCCCC2)nc2c(c1=O)SCC2	-	-	29	-	-	-	-	-
O=C1c2cccc(OCC(=O)N3CCCc4ccccc43)c2CCN1Cc1ccc(Br)cc1	-	-	31	-	-	-	35	58
O=C(c1ccco1)N1CCN(S(=O)(=O)c2ccccc2)CC1	-	.	-	.	-	-	.	.
Cc1cccc(C)c1NC(=O)COC(=O)CN1C(=O)C2CCCCC2C1=O (stereo unspecified)	-	.	.	.	-	-	.	.
CCCCCCCN1C(Nc2ccccc2)=NC[C@@H]1CC(C)C	-	.	44	.	-	-	40	34
COCCN(C(=O)CCC(=O)Nc1nccs1)C(C(=O)NC(C)(C)C)c1ccc(F)cc1 (stereo unspecified)	-	.	-	.	-	-	.	.
CCN(CC)CCNC(=O)CCc1c(C)nc2c(c(C)nn2-c2ccc(C)cc2)c1C	.	.	.	.	.	.	.	-
CC(=O)N1CCc2cc(S(=O)(=O)NC(Cc3ccccc3)C(=O)O)ccc21 (stereo unspecified)	-	.	-	.	-	-	.	.
COc1ccc(-c2[nH]ncc2N=Nc2cc(C)cc(C)c2)cc1	-	-	-	-	-	-	.	.
COc1cccc(CN(C)C(=O)c2ccc(Oc3ccccc3)cc2)c1OC	-	.	-	.	-	-	.	.
C=CCC(=O)NC1CC(C)(C)Cc2c1cnn2-c1ccccc1C (stereo unspecified)	-	.	-	.	-	-	.	.
O=C(OCC(=O)N1CCN(S(=O)(=O)c2ccccc2)CC1)c1ccc([N+](=O)[O-])o1	-	-	29	-	-	-	-	-
Cc1ccc(S(=O)(=O)N2CCN(C(=O)CC(C)n3nc(C)c(Cl)c3C)CC2)cc1 (stereo unspecified)	-	.	-	.	-	-	.	.
CCOC(=O)c1c(C)[nH]c(C(=O)OCC(=O)Nc2cccnc2Cl)c1C	-	.	.	.	-	-	.	.
